Measurements as given in ChEMBL document CHEMBL3244396, “Synthesis and antileukemic activity of 5-substituted 2,3-dihydro-6,7-bis(hydroxymethyl)-1H-pyrrolizine diesters” (J Med Chem, 1977).
Converted amounts (≈) assume the structure as drawn.

Assays:
P388 [1] = assay: Antitumor activity against mouse P388 cells allografted in female CDF1 mouse assessed as disease cures by measuring 30-days host survival at 6.25 mg/kg, ip administered daily for 9 days as Klucel suspension starting 24 hrs after tumor inoculation relative to control; format: functional; details: route intraperitoneal
How it was run: (§1)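 P388 leukemia given as an ascitic fluid cell inoculum, ip, to mice of the strain and sex in each line. Nine daily ip doses were given in a Klucel (hydroxypropylcellulose) suspension, starting 24 h after inoculation. Read-out is median survival time as %T/C, with >125 taken as significant; a "cure" means 30-day survival.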

L1210 [2] = assay: Antileukemic activity against mouse L1210 cells allografted in female BDF1 mouse assessed as change in body weight at 200 mg/kg, ip administered daily for 9 days as Klucel suspension starting 24 hrs after tumor inoculation; format: functional; details: route intraperitoneal
How it was run: (§2)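 Ascitic fluid carrying L1210 cells was inoculated ip. Compound was given ip as a Klucel (hydroxypropylcellulose) suspension in nine daily doses, starting 24 h after inoculation. Body-weight difference (treated minus control) was recorded on day 5. Survival was scored as %T/C of mean survival time.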

P388 [3] = assay: Antitumor activity against mouse P388 cells allografted in female CDF1 mouse assessed as change in body weight at 100 mg/kg, ip administered daily for 9 days as Klucel suspension starting 24 hrs after tumor inoculation; format: functional; details: route intraperitoneal
How it was run: (§3)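 Ascitic fluid carrying P388 cells was inoculated ip. Compound was given ip in nine daily doses, starting 24 h after inoculation, in Klucel (hydroxypropylcellulose) suspension or in saline with Tween-80. Body-weight difference (treated minus control) was recorded on day 5. Survival was scored as %T/C of median survival time, and 30-day survival counted as cure.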

Mus musculus [4] = assay: Toxicity in female BDF1 mouse allografted with mouse L1210 cells assessed as animal survival at 200 mg/kg, ip administered daily for 9 days as Klucel suspension starting 24 hrs after tumor inoculation measured on fifth day; format: organism-based; parameters: dose 200 mg/kg, route intraperitoneal; details: in vivo
How it was run: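 L1210 leukemia passaged as ascitic fluid and inoculated ip. Test agent given ip as a Klucel (hydroxypropylcellulose) suspension, nine daily doses starting 24 h after tumor inoculation. Acute toxicity read as toxicity-day survivors per group (out of 6), recorded on day 5. Animal weight difference T − C was also recorded. Follows NCI screening protocols.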

L1210 [5] = assay: Antileukemic activity against mouse L1210 cells allografted in female BDF1 mouse assessed as change in body weight at 100 mg/kg, ip administered daily for 9 days as Klucel suspension starting 24 hrs after tumor inoculation; format: functional; details: route intraperitoneal; how it was run: as §2
P388 [6] = assay: Antitumor activity against mouse P388 cells allografted in female CDF1 mouse assessed as change in body weight at 50 mg/kg, ip administered daily for 9 days as Klucel suspension starting 24 hrs after tumor inoculation; format: functional; details: route intraperitoneal; how it was run: as §3
L1210 [7] = assay: Antileukemic activity against mouse L1210 cells allografted in female BDF1 mouse assessed as host mean survival time at 50 mg/kg, ip administered daily for 9 days as Klucel suspension starting 24 hrs after tumor inoculation relative to control; format: functional; details: route intraperitoneal
How it was run: (§4)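 L1210 leukemia given as an ascitic fluid cell inoculum, ip, to mice of the strain and sex in each line. Test material was given ip for nine daily doses starting 24 h after inoculation, in a Klucel (hydroxypropylcellulose) suspension. Read-out is mean survival time as %T/C versus controls, with >125 taken as significant.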

P388 [8] = assay: Antitumor activity against mouse P388 cells allografted in female CDF1 mouse assessed as disease cures by measuring 30-days host survival at 3.13 mg/kg, ip administered daily for 9 days as Klucel suspension starting 24 hrs after tumor inoculation relative to control; format: functional; details: route intraperitoneal; how it was run: as §1
Mus musculus [9] = assay: Toxicity in female CDF1 mouse allografted with mouse P388 cells assessed as animal survival at 6.25 mg/kg, ip administered daily for 9 days as Klucel suspension starting 24 hrs after tumor inoculation; format: organism-based; parameters: dose 6.25 mg/kg, route intraperitoneal; details: in vivo
How it was run: (§5)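 P-388 leukemia ascitic fluid inoculated ip. Compound given ip as a suspension in Klucel (hydroxypropylcellulose), once daily for nine doses beginning 24 h post-inoculation. Acute toxicity assessed as toxicity-day survivors per group. Survival was followed up to 30 days, with 30-day survival counted as "cure". Follows NCI screening protocols.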

[10] = Cytotoxicity against human 9KB cells treated as ethanol solution; format: functional; details: read-out: ED50 (the source's name)
How it was run: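 Compound applied as an ethanol solution; activity read out as ED50 under the general screening protocol.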

P388 [11] = assay: Antitumor activity against mouse P388 cells allografted in female CDF1 mouse assessed as disease cures by measuring 30-days host survival at 50 mg/kg, ip administered daily for 9 days as Klucel suspension starting 24 hrs after tumor inoculation relative to control; format: functional; details: route intraperitoneal; how it was run: as §1
P388 [12] = assay: Antitumor activity against mouse P388 cells allografted in female BDF1 mouse assessed as change in body weight at 12.5 mg/kg, ip administered daily for 9 days as Klucel suspension starting 24 hrs after tumor inoculation; format: functional; details: route intraperitoneal; how it was run: as §3
L1210 [13] = assay: Antileukemic activity against mouse L1210 cells allografted in female BDF1 mouse assessed as host mean survival time at 100 mg/kg, ip administered daily for 9 days as Klucel suspension starting 24 hrs after tumor inoculation relative to control; format: functional; details: route intraperitoneal; how it was run: as §4
P388 [14] = assay: Antitumor activity against mouse P388 cells allografted in female CDF1 mouse assessed as change in body weight at 200 mg/kg, ip administered daily for 9 days as Klucel suspension starting 24 hrs after tumor inoculation; format: functional; details: route intraperitoneal; how it was run: as §3
P388 [15] = assay: Antitumor activity against mouse P388 cells allografted in female BDF1 mouse assessed as disease cures by measuring 30-days host survival at 12.5 mg/kg, ip administered daily for 9 days as Klucel suspension starting 24 hrs after tumor inoculation relative to control; format: functional; details: route intraperitoneal; how it was run: as §1
Mus musculus [16] = assay: Toxicity in female BDF1 mouse allografted with mouse P388 cells assessed as animal survival at 12.5 mg/kg, ip administered daily for 9 days as Klucel suspension starting 24 hrs after tumor inoculation; format: organism-based; parameters: dose 12.5 mg/kg, route intraperitoneal; details: in vivo; how it was run: as §5
L1210 [17] = assay: Antileukemic activity against mouse L1210 cells allografted in female BDF1 mouse assessed as change in body weight at 50 mg/kg, ip administered daily for 9 days as Klucel suspension starting 24 hrs after tumor inoculation; format: functional; details: route intraperitoneal; how it was run: as §2
Mus musculus [18] = assay: Toxicity in female BDF1 mouse allografted with mouse P388 cells assessed as animal survival at 25 mg/kg, ip administered daily for 9 days as Klucel suspension starting 24 hrs after tumor inoculation; format: organism-based; parameters: dose 25 mg/kg, route intraperitoneal; details: in vivo; how it was run: as §5
P388 [19] = assay: Antitumor activity against mouse P388 cells allografted in female BDF1 mouse assessed as change in body weight at 25 mg/kg, ip administered daily for 9 days as Klucel suspension starting 24 hrs after tumor inoculation; format: functional; details: route intraperitoneal; how it was run: as §3
Mus musculus [20] = assay: Toxicity in female CDF1 mouse allografted with mouse P388 cells assessed as animal survival at 50 mg/kg, ip administered daily for 9 days as Klucel suspension starting 24 hrs after tumor inoculation; format: organism-based; parameters: dose 50 mg/kg, route intraperitoneal; details: in vivo; how it was run: as §5
P388 [21] = assay: Antitumor activity against mouse P388 cells allografted in female CDF1 mouse assessed as change in body weight at 3.13 mg/kg, ip administered daily for 9 days as Klucel suspension starting 24 hrs after tumor inoculation; format: functional; details: route intraperitoneal; how it was run: as §3
P388 [22] = assay: Antitumor activity against mouse P388 cells allografted in female CDF1 mouse assessed as change in body weight at 6.25 mg/kg, ip administered daily for 9 days as Klucel suspension starting 24 hrs after tumor inoculation; format: functional; details: route intraperitoneal; how it was run: as §3
P388 [23] = assay: Antitumor activity against mouse P388 cells allografted in female BDF1 mouse assessed as disease cures by measuring 30-days host survival at 25 mg/kg, ip administered daily for 9 days as Klucel suspension starting 24 hrs after tumor inoculation relative to control; format: functional; details: route intraperitoneal; how it was run: as §1
Mus musculus [24] = assay: Toxicity in female CDF1 mouse allografted with mouse P388 cells assessed as animal survival at 3.13 mg/kg, ip administered daily for 9 days as Klucel suspension starting 24 hrs after tumor inoculation; format: organism-based; parameters: dose 3.13 mg/kg, route intraperitoneal; details: in vivo; how it was run: as §5
Mus musculus [25] = assay: Toxicity in female BDF1 mouse allografted with mouse L1210 cells assessed as animal survival at 100 mg/kg, ip administered daily for 9 days as Klucel suspension starting 24 hrs after tumor inoculation measured on fifth day; format: organism-based; parameters: dose 100 mg/kg, route intraperitoneal; details: in vivo
How it was run: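 Female BDF1 mice bearing ip ascitic L1210 inoculum got nine daily ip doses in a Klucel suspension, starting 24 h after tumor inoculation. Toxicity was scored as toxicity-day survivors out of the group, recorded on the fifth day. Animal weight difference (T − C) was also tabulated.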

Q: With CNC(=O)OCc1c(COC(=O)NC)c(-c2ccc(Cl)cc2)n2c1CCC2 as the compound, how does the T/C (P388 [1]) read?
A: The T/C was 150%.

Q: And the Activity (L1210 [2])?
A: The Activity was -2.8 g.

Q: What about the Activity (P388 [3]) of the same compound?
A: Its Activity is -0.9 g.

Q: What about the Activity (Mus musculus [4]) of the same compound?
A: Its Activity is “Toxic”.

Q: And the Activity (L1210 [5])?
A: Its Activity is -3.8 g.

Q: What about the Activity (P388 [6]) of the same compound?
A: The Activity was -2.5 g.

Q: What about the T/C (L1210 [7]) of the same compound?
A: The T/C was 112%.

Q: What about the T/C (P388 [8]) of the same compound?
A: Its T/C is 127%.

Q: What about the Activity (Mus musculus [9]) of the same compound?
A: Its Activity is “Non-toxic”.

Q: And the EC50 [10]?
A: The EC50 was 2.3 µg/mL (≈ 5.87 µM).

Q: And the T/C (P388 [11])?
A: The T/C was 104%.

Q: And the Activity (P388 [12])?
A: Its Activity is -0.2 g.

Q: And the T/C (L1210 [13])?
A: The T/C was 107%.

Q: What about the Activity (P388 [14]) of the same compound?
A: Its Activity is 0.5 g.

Q: What about the T/C (P388 [15]) of the same compound?
A: The T/C was 129%.

Q: What about the Activity (Mus musculus [16]) of the same compound?
A: Its Activity is “Non-toxic”.

Q: And the Activity (L1210 [17])?
A: The Activity was -2.6 g.

Q: And the Activity (Mus musculus [18])?
A: The Activity was “Non-toxic”.

Q: What about the Activity (P388 [19]) of the same compound?
A: Its Activity is -0.8 g.

Q: And the Activity (Mus musculus [20])?
A: Its Activity is “Non-toxic”.

Q: And the Activity (P388 [21])?
A: Its Activity is -0.6 g.

Q: What about the Activity (P388 [22]) of the same compound?
A: Its Activity is 0.2 g.

Q: What about the T/C (P388 [23]) of the same compound?
A: The T/C was 135%.

Q: What about the Activity (Mus musculus [24]) of the same compound?
A: The Activity was “Non-toxic”.

Q: What about the Activity (Mus musculus [25]) of the same compound?
A: The Activity was “Non-toxic”.
